Laboratory results taken from ChEMBL document CHEMBL1629618, “SOS regulation of qnrB expression” (2009).

What was measured:
Type in all cases: functional
Escherichia coli [1] = assay: Induction of qnrB4 gene expression in recA-positive Escherichia coli DM49 expressing protease-resistant lexA at 0.2 ug/ml after 30 mins by quantitative PCR method relative to control
How it was run: (§1)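 Plasmid-bearing strains grown in triplicate in LB broth at 37°C to exponential phase. At OD600 0.08 to 0.1, mitomycin C 0.2 μg/ml was added, with one culture left untreated as control. RNA was stabilised, extracted and DNase-treated, then reverse-transcribed with gene-specific reverse primers for real-time qPCR. Levels were calculated by 2−ΔΔCT relative to the unsupplemented control. Experiments repeated at least twice.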

Escherichia coli [2] = assay: Induction of qnrB4 gene expression in lexA- and recA- positive Escherichia coli AB1157 at 0.2 ug/ml after 30 mins by quantitative PCR method relative to control; how it was run: as §1
Escherichia coli [3] = assay: Induction of qnrB1 gene expression in lexA- and recA- positive Escherichia coli J53 at 0.2 ug/ml after 15 mins by quantitative PCR method relative to control; how it was run: as §1
Escherichia coli [4] = assay: Induction of qnrB1 gene expression in lexA- and recA- positive Escherichia coli J53 at 0.2 ug/ml after 30 mins by quantitative PCR method relative to control; how it was run: as §1
Escherichia coli [5] = assay: Induction of qnrB4 gene expression in lexA- and recA- positive Escherichia coli J53 at 0.2 ug/ml after 30 mins by quantitative PCR method relative to control; how it was run: as §1
Escherichia coli [6] = assay: Induction of qnrB4 gene expression in recA-positive lexA deficient Escherichia coli AB1157 expressing deffective lexA gene at 0.2 ug/ml after 30 mins by quantitative PCR method relative to control; how it was run: as §1
Escherichia coli [7] = assay: Induction of qnrA1 gene expression in lexA- and recA- positive Escherichia coli J53 at 0.2 ug/ml after 30 mins by quantitative PCR method relative to control; how it was run: as §1
Escherichia coli [8] = assay: Induction of qnrB4 gene expression in lexA- and recA- positive Escherichia coli J53 at 0.2 ug/ml after 15 mins by quantitative PCR method relative to control; how it was run: as §1

CO[C@@]12[C@H](COC(N)=O)C3=C(C(=O)C(C)=C(N)C3=O)N1C[C@@H]1N[C@@H]12 [MITOMYCIN]
fold change (FC) (Escherichia coli [1]): 1 | fold change (FC) (Escherichia coli [2]): 2 | fold change (FC) (Escherichia coli [3]): 2.6 | fold change (FC) (Escherichia coli [4]): 2.8 | fold change (FC) (Escherichia coli [5]): 7.9 | fold change (FC) (Escherichia coli [6]): 1 | fold change (FC) (Escherichia coli [7]): 0.9 | fold change (FC) (Escherichia coli [8]): 8.2
